Some results are limits rather than exact numbers.

The target of experiment [1] is T1, 3-oxo-5-alpha-steroid 4-dehydrogenase 2 (Homo sapiens, UniProt P31213).
T1 sequence (P31213 whole entry): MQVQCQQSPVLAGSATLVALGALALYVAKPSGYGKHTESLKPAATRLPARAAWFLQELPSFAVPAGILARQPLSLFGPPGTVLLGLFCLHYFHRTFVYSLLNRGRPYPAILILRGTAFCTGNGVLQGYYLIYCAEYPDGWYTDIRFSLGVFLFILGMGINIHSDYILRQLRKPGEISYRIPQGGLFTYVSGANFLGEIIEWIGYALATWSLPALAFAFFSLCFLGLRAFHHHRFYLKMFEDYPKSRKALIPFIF
The experiment can be described thus: In vitro inhibition of Steroid 5-alpha-reductase in human prostatic tissue. Conditions: read-out: Ki app. The gist of the method:
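Microsomes from surgically derived benign hyperplastic human prostate. Incubation was in 50 mM sodium citrate, pH 5.0, with 400 μM NADPH at 37 °C for 20–30 min, with ≤20% of T consumed. The reaction was quenched with ethyl acetate, and the read-out was total 5α-reduced products (DHT + ADIOL). Ki,app came from Dixon plots, or IC50 if nonlinear; ranges span microsome preparations.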

Experiment [2] deals with T2, Steroid 5-alpha-reductase (Rattus norvegicus, UniProt P24008+P31214).
T2 sequence (P24008 whole entry): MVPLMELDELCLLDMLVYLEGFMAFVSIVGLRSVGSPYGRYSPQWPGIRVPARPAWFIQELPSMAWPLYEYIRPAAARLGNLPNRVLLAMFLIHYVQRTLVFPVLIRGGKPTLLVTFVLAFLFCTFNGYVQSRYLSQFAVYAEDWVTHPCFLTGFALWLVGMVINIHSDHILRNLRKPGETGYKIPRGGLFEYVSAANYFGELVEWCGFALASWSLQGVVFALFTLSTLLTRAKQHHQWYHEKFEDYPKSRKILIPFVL
T2 sequence (P31214 whole entry): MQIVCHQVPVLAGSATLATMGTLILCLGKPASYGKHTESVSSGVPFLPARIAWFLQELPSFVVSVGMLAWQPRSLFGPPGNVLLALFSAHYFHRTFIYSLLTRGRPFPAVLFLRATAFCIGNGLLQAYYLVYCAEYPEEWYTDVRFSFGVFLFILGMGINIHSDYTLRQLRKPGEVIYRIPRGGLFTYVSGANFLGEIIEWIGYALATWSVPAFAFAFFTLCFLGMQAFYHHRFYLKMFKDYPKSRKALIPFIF
Kind of experiment: In vitro inhibition of Steroid 5-alpha-reductase in rat ventral prostates. The class given is tissue-based, Prostate gland. The gist of the method:
(§1)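 Rat ventral prostate microsomes were incubated with [14C]T (1.2 μM) and test compound (0–10 μM), both dried from ethanol. Buffer was 20 mM sodium phosphate, pH 6.6, with 400 μM NADPH, at 37 °C for 20–30 min, keeping T consumption ≤20%. After ethyl acetate quench, DHT plus […] formation was measured. Apparent Ki came from Dixon analysis, or IC50 for hyperbolic inhibition; ranges reflect different enzyme preparations.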

Experiment [3] addresses T1, 3-oxo-5-alpha-steroid 4-dehydrogenase 2. Kind of experiment: In vitro inhibitory activity against Steroid 5-alpha-reductase was determined in human prostatic tissue expressed as apparent inhibition constant; Range is 7-12. As to conditions: read-out: Ki app. In short, it runs like this:
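Microsomes from surgically derived benign hyperplastic human prostate. [14C]T (1.2 μM) and inhibitor (0–10 μM) were dried down from ethanol. Incubation was in 50 mM sodium citrate, pH 5.0, with 400 μM NADPH at 37 °C for 20–30 min, with ≤20% of T consumed. The reaction was quenched with ethyl acetate, and the read-out was total 5α-reduced products (DHT + ADIOL). Ki,app came from Dixon plots, or IC50 if nonlinear; ranges span microsome preparations.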

The target is the same in experiment [4]. The experiment can be described thus: In vitro inhibitory activity against 5-alpha reductase was determined in human prostatic tissue expressed as apparent inhibition constant. Conditions: read-out: Ki app. The gist of the method: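 Microsomes from surgically obtained benign hyperplastic human prostate; 50 mM sodium citrate, pH 5.0, 37 °C, 20–30 min. Substrate [14C]testosterone 1.2 μM, NADPH 400 μM final, inhibitor 0–10 μM. Read-out is conversion to total 5α-reduced metabolites (DHT plus 5α-androstanediol), keeping T consumption ≤20%. Ki,app from Dixon analysis for linear inhibitors; ranges given across microsome preparations.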

Experiment [5] deals with T2, Steroid 5-alpha-reductase. The experiment can be described thus: In vitro inhibitory activity against 5-alpha reductase was determined in rat ventral prostates expressed as apparent inhibition constant. The class given is tissue-based, Prostate gland. The gist of the method:
as §1

Experiment [6] concerns the target T1, 3-oxo-5-alpha-steroid 4-dehydrogenase 2. The experiment can be described thus: In vitro inhibitory activity against Steroid 5-alpha-reductase was determined in human prostatic tissue expressed as apparent inhibition constant; Range is 7-18. Conditions: read-out: Ki app.
In experiment [7] the target is T2, Steroid 5-alpha-reductase. Kind of experiment: In vitro inhibitory activity against Steroid 5-alpha-reductase was determined in rat ventral prostates expressed as apparent inhibition constant; Range is 35-50. The class given is tissue-based, Prostate gland. In short, it runs like this: as §1
In experiment [8] the target is T1, 3-oxo-5-alpha-steroid 4-dehydrogenase 2. The experiment can be described thus: In vitro inhibitory activity against Steroid 5-alpha-reductase was determined in human prostatic tissue expressed as apparent inhibition constant; Range is 700-900.
In experiment [9] the target is T2, Steroid 5-alpha-reductase. The experiment can be described thus: In vitro inhibitory activity against Steroid 5-alpha-reductase was determined in rat ventral prostates expressed as apparent inhibition constant; Range is 20-30. The class given is tissue-based, Prostate gland. The gist of the method: as §1

Take `CC1=C(C(=O)O)CC[C@@]2(C)C1=CCC1C2CC[C@@]2(C)C1CC[C@@H]2C(=O)N(C(C)C)C(C)C` (stereo partly drawn): the Ki in [1] stood at 35 nM. Also, the Ki app in [2] is listed as 70 nM.
The corresponding values for `CC(C)N(C(=O)[C@H]1CCC2C3CC=C4C=C(C(=O)O)C=C[C@]4(C)C3CC[C@@]21C)C(C)C` (stereo partly drawn) are 60 nM and 600 nM.
In turn, `CC1=C2C=C(C(=O)O)CC[C@]2(C)C2CC[C@@]3(C)C(CC[C@@H]3C(=O)N(C(C)C)C(C)C)C2C1` (stereo partly drawn) displayed a Ki app in experiment [2] of 200 nM.
The same measure, in the same setting: the same measure for `CC(C)N(C(=O)[C@H]1CCC2C3CCC4=C(CCC(C(=O)O)=C4)C3CC[C@@]21C)C(C)C` (stereo partly drawn): 290 nM.
Turning to `CC(C)N(C(=O)[C@H]1CCC2C3CC[C@H]4C=C(C(=O)O)C=C[C@]4(C)C3CC[C@@]21C)C(C)C` (stereo partly drawn), the Ki in [1] is 62 nM. Further, in [2], the Ki app came out at 65 nM.
With `CC(C)N(C(=O)[C@H]1CCC2C3C=CC4=CC(C(=O)O)=CC[C@]4(C)C3CC[C@@]21C)C(C)C` (stereo partly drawn), the Ki in experiment [3] worked out at 7 nM. Moreover, the Ki app in experiment [2] stood at 300 nM.
With `CC(C)N(C(=O)[C@H]1CCC2C3CCC4=C[C@](O)(C(=O)O)CC[C@]4(C)C3CC[C@@]21C)C(C)C` (stereo partly drawn), in [1], the Ki was 220 nM. In experiment [2], this compound registered a Ki app above 10000 nM.
With `CC(C)N(C(=O)[C@H]1CCC2C3CC=C4C=C(C(=O)O)CC[C@@H]4C3CC[C@@]21C)C(C)C` (stereo partly drawn), in experiment [2], the Ki app was 140 nM.
With `CC(C)N(C(=O)[C@H]1CCC2C3CCC4=C[C@H](C(=O)O)CC[C@]4(C)C3CC[C@@]21C)C(C)C` (stereo partly drawn), the Ki in experiment [1] was found to be 570 nM. Also, the Ki app in [2] is recorded as above 10000 nM.
Regarding `C[C@]12CCC(C(=O)O)=CC1=CCC1C2CC[C@@]2(C)C1CC[C@@H]2C#N` (stereo partly drawn), in experiment [1], the Ki was found to be 790 nM. In [2], the Ki app was determined as 140 nM.
The corresponding values for `CC(C)(C)NC(=O)[C@H]1CC[C@H]2[C@@H]3CC[C@H]4C=C(C(=O)O)CC[C@]4(C)[C@H]3CC[C@]12C` are 110 nM and 11 nM.
Turning to `CC(C)N(C(=O)[C@H]1CCC2C3CC(F)=C4C=C(C(=O)O)CC[C@]4(C)C3CC[C@@]21C)C(C)C` (stereo partly drawn), the Ki in experiment [1] turned out to be 32 nM. Besides, in experiment [2], the Ki app amounted to 33 nM.
As to `CC(C)N(C(=O)[C@H]1CCC2C3CC[C@H]4C=C(C(=O)O)CC[C@]4(C)C3CC[C@@]21C)C(C)C` (stereo partly drawn), the Ki in experiment [4] turned out to be 30 nM. Moreover, in experiment [5], the Ki app is recorded as 70 nM.
Consider `CC(C)N(C(=O)[C@H]1CCC2C3CC=C4C=C(C(=O)O)CC[C@]4(C)C3CC[C@@]21C)C(C)C` (stereo partly drawn), for which the Ki in experiment [6] worked out at 7 nM. The Ki app in experiment [7] is recorded as 35 nM.
`CC(C)N(C(=O)[C@H]1CC[C@H]2[C@@H]3CC[C@H]4CC(C(=O)O)CC[C@]4(C)[C@H]3CC[C@]12C)C(C)C` (stereo partly drawn): the Ki in [1] was 2200 nM. In experiment [2], this compound came in with a Ki app of 340 nM.
As to `CC(C)N(C(=O)[C@H]1CCC2C3CCC4=C[C@@](O)(C(=O)O)CC[C@]4(C)C3CC[C@@]21C)C(C)C` (stereo partly drawn), the Ki in experiment [1] turned out to be 320 nM. Moreover, the Ki app in experiment [2] was above 10000 nM.
In the case of `CC(C)N(C(=O)[C@H]1CCC2C3CC[C@H]4CC(C(=O)O)=CC[C@]4(C)C3CC[C@@]21C)C(C)C` (stereo partly drawn), the Ki in experiment [1] was 85 nM. Further, the Ki app in [2] came out at 110 nM.
In the case of `CC(CO)[C@@H]1CCC2C3CCC4C=C(C(=O)O)CC[C@]4(C)C3CC[C@@]21C` (stereo partly drawn), in [1], the Ki was determined as 5000 nM. This compound came in with a Ki app in experiment [2] of 155 nM.
The corresponding values for `CC(C)N(C(=O)[C@H]1CCC2C3CC=C4C=C(C(=O)O)CC[C@]4(C)C3C=C[C@@]21C)C(C)C` (stereo partly drawn) are 7 nM and 47 nM.
Consider `CC(C)N(C(=O)[C@H]1CCC2C3CCC4=CC(C(=O)O)=CC[C@]4(C)C3CC[C@@]21C)C(C)C` (stereo partly drawn), for which the Ki in experiment [1] came out at 52 nM. In experiment [2], this compound registered a Ki app of 120 nM.
For orientation: IC50 means the point on the concentration scale where inhibition reaches its midpoint. The compound `CC(C)N(C(=O)[C@H]1CCC2C3CC(C(F)(F)F)=C4C=C(C(=O)O)CC[C@]4(C)C3CC[C@@]21C)C(C)C` (stereo partly drawn) registered a Ki app in experiment [2] of 1000 nM. For the same compound, the IC50 in experiment [8] came to 700 nM.
For `CC(C)N(C(=O)[C@H]1CCC2C3CCC4=C[C@@H](C(=O)O)CC[C@]4(C)C3CC[C@@]21C)C(C)C` (stereo partly drawn), the Ki in experiment [1] amounted to 200 nM. For the same compound, the Ki app in experiment [2] worked out at 2000 nM.
Compound `CC(C)N(C(=O)[C@H]1CC[C@H]2[C@@H]3CC[C@H]4C(F)=C(C(=O)O)CC[C@]4(C)[C@H]3CC[C@]12C)C(C)C` gave a Ki app in [2] of 35 nM.
Turning to `CC(C)(C)NC(=O)[C@H]1CC[C@H]2[C@@H]3CC=C4C=C(C(=O)O)CC[C@]4(C)[C@H]3CC[C@]12C` [EPRISTERIDE], the Ki app in [9] is listed as 20 nM.

These data come from ChEMBL document CHEMBL1124725, “Inhibition of steroid 5 alpha-reductase by unsaturated 3-carboxysteroids” (J Med Chem, 1990).
